# MrgX1 agonist – agonists of human MrgX1 receptor, primary screen, HEK293 cells, Fluo-4 calcium flux. Mas-related G-protein coupled receptor member X1 (Homo sapiens), Q96LB2. Fluo-4 calcium fluorescence, agonist mode; stronger effect = higher value. B-score at 10 µM. actives 0.44% (n = 310,000);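 active means calcium response B-score plate-corrected fluorescence ratio at least 3 library SD, with starting fluorescence B-score inside 5 SD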
# Target sequence (Q96LB2 whole entry, looked up): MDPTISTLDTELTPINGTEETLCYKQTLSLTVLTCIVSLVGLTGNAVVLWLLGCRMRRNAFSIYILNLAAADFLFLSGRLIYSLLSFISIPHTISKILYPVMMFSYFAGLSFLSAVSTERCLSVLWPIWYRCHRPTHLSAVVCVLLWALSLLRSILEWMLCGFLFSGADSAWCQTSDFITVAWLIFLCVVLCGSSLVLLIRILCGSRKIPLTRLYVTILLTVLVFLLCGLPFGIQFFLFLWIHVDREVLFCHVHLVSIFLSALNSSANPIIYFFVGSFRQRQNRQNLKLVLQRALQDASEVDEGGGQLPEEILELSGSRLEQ
#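 System: HEK293 cells stably expressing human MrgX1 receptor; Dosing: test compound in the initial addition of three; Schedule: overnight plating, then 30 min 37 °C plus 30 min room-temperature dye loading; Detection: kinetic calcium dye fluorescence, Fluo-4 NW; Controls: per-plate positive and negative controls for Z′ factor.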
# RGS4 inh – RGS4 inhibitors, primary screen, cell-based, HEK293 M3R inducible RGS4, calcium flux. Regulator of G-protein signaling 4 (Homo sapiens), P49798. Fluo-4 calcium flux; stronger effect = higher value; triggered by carbachol at its EC20. B-score at 10 µM. actives 0.45% (n = 310,000). AID 463165, 2010;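 active means B-score, a plate-corrected calcium signal, over three deviations above library mean, with baseline fluorescence within five deviations of library mean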;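 further: RGS4 expression induced by doxycycline in cells with stable M3 receptor; B-score is computed from the integrated fluorescence ratio over baseline after carbachol; higher B-score means a larger calcium signal and so more RGS4 inhibition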
# MrgX1 PAM – positive allosteric modulators of MrgX1, primary screen, HEK293 cells, Fluo-4 calcium flux. actives 0.63% (n = 310,000). FDSS; stronger effect = higher value. Mas-related G-protein coupled receptor member X1 (Homo sapiens), Q96LB2. B-score at 10 µM;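 active means plate-corrected calcium response at least 3 library SD above typical, normal starting fluorescence, not activating the receptor alone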;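 further: compound read alongside a low EC10 to EC30 dose of BAM8-22 agonist; peak minus trough fluorescence over baseline measured at the second addition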
# MrgX1 antagonist – antagonists of human MrgX1 receptor, primary screen, HEK293 cells, Fluo-4 calcium flux. BAM8-22 antagonism; stronger effect = lower value. B-score at 10 µM. actives 1.3% (n = 310,000). AID 588676, 2011;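 active means calcium-response B-score plate-corrected more than 3 library SD below zero, starting fluorescence within 5 deviations, no agonist response on first addition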;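 further: peak minus trough fluorescence over baseline after final BAM8-22 challenge near maximal dose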
# PHOSPHO1 block – PubChem AID 1565. Phosphoethanolamine/phosphocholine phosphatase (Homo sapiens), Q8TCT1. recombinant PHOSPHO1, absorbance phosphatase assay. inhibition, % at 13.3 µM. actives 1.1% (n = 290,000); in the data active means inhibition above about 60%
# Target sequence (Q8TCT1 whole entry, looked up): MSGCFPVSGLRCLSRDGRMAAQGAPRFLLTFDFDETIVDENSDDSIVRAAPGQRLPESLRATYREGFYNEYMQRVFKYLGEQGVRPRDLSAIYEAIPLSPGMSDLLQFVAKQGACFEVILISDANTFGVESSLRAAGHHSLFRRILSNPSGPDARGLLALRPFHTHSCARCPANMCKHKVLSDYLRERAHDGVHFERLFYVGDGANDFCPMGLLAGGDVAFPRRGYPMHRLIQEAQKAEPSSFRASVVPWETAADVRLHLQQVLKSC
# RGS4 act – RGS4 potentiators or activators, primary screen, cell-based, HEK293 M3R inducible RGS4, calcium flux; AID 463111, 2010; actives 0.92% (n = 310,000); B-score at 10 µM; carbachol calcium flux Fluo4; stronger effect = lower value;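 active means B-score of the integrated calcium signal more than 4 SD below the library mean, with starting fluorescence not abnormally high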;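 further: negative B-score means reduced calcium response which marks RGS4 activation or potentiation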
#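 Reagent: ECmax carbachol challenge; Test system: M3R-expressing HEK293 line, RGS4 induced by doxycycline; Schedule: overnight RGS4 induction, 30 min dye load 37 °C, 20 min compound RT; Detection: calcium dye Fluo4 fluorescence; Read-out: Agonist-evoked peak-minus-minimum fluorescence over baseline, integrated ratio, B score.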
# Starred values were filed as active, the others as inactive; i = inactive; x = no result shown. This is a sample that favours compounds with a hit; in the whole collection about 4.5% have one here.
SMILES,MrgX1 agonist,RGS4 inh,MrgX1 PAM,MrgX1 antagonist,PHOSPHO1 block,RGS4 act
O=S(=O)(CCSc1nc2ccccc2s1)c1nc2ccccc2s1,i,i,i,i,76*,-7.4*
COc1ccc(OCC(=O)Nc2c(C(=O)N(CCN(C)C)Cc3ccco3)oc3ccccc23)cc1,i,i,i,-5.1*,17,i
Cc1cccc(C)c1NC(=O)CSc1nc(C2CC2)nc2ccccc12,i,i,i,i,44,i
COc1ccc(-c2cc(C(=O)Nc3cc(S(=O)(=O)N4CCOCC4)ccc3N3CCOCC3)c3ccccc3n2)cc1,i,i,i,i,5,-7*
C=CCn1c(SCc2csc(-c3ccc(C)cc3)n2)nnc1-c1ccccc1OC,i,i,i,-6*,-14,i
O=C(c1ccc(Cl)c(Cl)c1)N1CCN(c2ccccn2)CC1,i,i,i,i,34,i
CC1CN(S(=O)(=O)c2ccc(C(=O)Nc3nnc(-c4ccc5c(c4)CCCC5)o3)cc2)CC(C)O1 (stereo not drawn),i,i,i,i,-9,-7.3*
COc1ccc(OCC2CCNCC2)cc1,i,i,i,i,x,i
Cc1nn(CC(=O)NCc2ccccc2)c(C)c1[N+](=O)[O-],i,i,i,i,4,i
CCOC(=O)c1c(C)[nH]c(C(=O)N2CCCC(C(=O)c3ccccc3OC)C2)c1C (stereo not drawn),i,i,27*,i,-4,i
Oc1c(C(c2ccco2)N2CCOCC2)sc2ncnn12 (stereo not drawn),i,i,i,i,90*,i
COc1ccc(-c2cc(C3CCNCC3)[nH]n2)cc1,i,i,i,i,2,i
Cc1cccc(N2CCN(C(=O)c3ccc4nc(-c5ccco5)c(-c5ccco5)nc4c3)CC2C)c1 (stereo not drawn),i,i,i,-7.6*,-16,i
CCCNC(=O)CN1C(=O)COc2ccc(S(=O)(=O)N3CC(C)CC(C)C3)cc21 (stereo not drawn),i,i,i,i,74*,i
O=[N+]([O-])c1ccc(S(=O)(=O)Nc2ccc(-c3ccc(N4CCCC4)nn3)cc2)cc1,i,i,6.7*,i,x,i
Brc1cccc(-c2nc3cccnc3nc2-c2cccc(Br)c2)c1,i,i,i,i,25,-7*
COc1ccc(C2C3C(C)=NN=C3CC(C)(O)C2C(C)=O)cc1 (stereo not drawn),i,i,i,i,7,i
Clc1ccc(-c2ncc3ccccn23)cc1,i,i,i,i,51,i
CC(C)NC(=O)c1ccc2c(=O)n(C3CCCC3)c(=S)[nH]c2c1,i,i,i,i,16,i
O=C(CC1SC(=Nc2ccccc2)N(CCCO)C1=O)Nc1ccc(Cl)cc1 (stereo not drawn),i,i,i,-4.6*,4,-9.1*
O=C(Cc1cccs1)NNC(=S)NC(=O)c1ccccc1,43*,i,i,i,6,i
Cc1ccc2cc(C#N)c(NCCNC(=S)NCCCN(C)C)nc2c1C,i,i,i,i,64*,i
CCOCCCNC(=O)c1cc(-c2cccnc2)nc2ccc(S(=O)(=O)N3CCC(C)CC3)cc12,i,i,i,i,75*,i
CCCCNc1c(-c2ccc(SC(C)CC)cc2)nc2ccccn12 (stereo not drawn),i,i,i,i,x,-7.5*
COC(CNc1ncnc2c1cnn2C)OC,i,i,i,i,-5,i
SMILES,MrgX1 agonist,RGS4 inh,MrgX1 PAM,MrgX1 antagonist,PHOSPHO1 block,RGS4 act
CC(=O)Nc1ccc2nc(NC(=O)COc3cccc(C)c3)sc2c1,i,i,i,i,9,i
COCC(C)NC(=O)Cn1c(SCc2ccccc2)nc2ccccc21 (stereo not drawn),i,i,i,i,24,i
CSc1nc(SCC(=O)NCc2ccco2)c2c3c(sc2n1)CN(C)CC3,i,i,i,i,x,i
C=CCn1c(SCC(=O)Nc2ccccc2C)nc(O)cc1=O,i,i,i,i,40,i
Cc1cc2c(cc3c(=O)n(CC(=O)NCCCN4CC(C)CC(C)C4)ncn32)s1 (stereo not drawn),i,i,i,i,69*,i
COc1ccc(Nc2c([N+](=O)[O-])ccc3c2=NC2(CCCCC2)N=3)cc1,i,i,i,i,4,i
Cc1ccc(CSCc2ccc(C(=O)NCCCN3CCOCC3)o2)cc1,i,i,6.7*,i,2,i
COc1ccc2c(=O)c3ccccc3oc2c1,i,i,i,i,3,i
CCOc1cc(N)c(Cl)cc1C(=O)NCC1CN(Cc2ccc(F)cc2)CCO1 (stereo not drawn),i,i,i,-8.6*,x,i
CC(=O)c1sc2nc(-c3cccs3)ccc2c1N,i,i,i,i,73*,i
C[n+]1ccc(/C=C/c2c[nH]c3ccc(F)cc23)cc1,i,i,i,i,-65,-7.8*
CCCCNC(=S)N(CCN(C)C)Cc1cc2cc3c(cc2[nH]c1=O)OCCO3,i,i,i,i,-113,i
CCn1c(SCC(=O)N2CCOCC2)nnc1C(C)NC(=O)c1ccccc1 (stereo not drawn),i,i,i,i,63*,i
N#Cc1c(Oc2ccc3ccccc3c2)sc(C(=O)c2ccccc2)c1N,i,i,i,i,30,i
COC(=O)CNC(=O)Cn1nc(C)c([N+](=O)[O-])c1C,i,i,12*,i,-10,i
C=CCOc1cccc(C(=O)/C=C2/C(=O)Nc3ccccc32)c1,i,5.8*,i,i,7,i
CN(C)CCNC(=O)COc1ccc(C23CC4CC(CC(C4)C2)C3)cc1,i,i,i,i,66*,i
COc1ccc(OC)c(N(CC(=O)NCCSCc2ccc(C)cc2)S(C)(=O)=O)c1,i,i,i,i,19,i
